From ChEMBL document CHEMBL1287793, “Green synthesis and biological evaluation of some novel azoles as antimicrobial agents” (2010)
Activity calls are given as the source filed them. No cut-off for these calls is given here.

How the values were obtained:
Type in all cases: functional
Staphylococcus aureus = assay: Antimicrobial activity against Staphylococcus aureus after 18 to 20 hrs at 37degC by disc diffusion method
Procedure, shortened: (§1)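 Agar diffusion disc assay: bacterial inoculum of 1 × 10⁸ bacteria/mL spread on Mueller Hinton agar. 6 mm filter paper discs loaded with sample dissolved in DMSO. Chloramphenicol at 10 mcg/disc served as control. Plates incubated 18–20 h at 37 °C. Read-out was the zone of inhibition in mm.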

Escherichia coli = assay: Antimicrobial activity against Escherichia coli after 18 to 20 hrs at 37degC by disc diffusion method; procedure, shortened: as §1
Aspergillus niger = assay: Antimicrobial activity against Aspergillus niger after 18 to 20 hrs at 37degC by disc diffusion method
Procedure, shortened: (§2)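 Fungal inoculum of 1 × 10⁶/mL spread on potato dextrose agar. 6 mm filter paper discs received sample dissolved in DMSO. Nystatin at 100 U/disc was the antifungal control. Plates incubated 18–20 h at 37 °C, then the zone of inhibition was measured in mm.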

Bacillus subtilis = assay: Antimicrobial activity against Bacillus subtilis after 18 to 20 hrs at 37degC by disc diffusion method; procedure, shortened: as §1
Candida albicans = assay: Antimicrobial activity against Candida albicans after 18 to 20 hrs at 37degC by disc diffusion method; procedure, shortened: as §2
Pseudomonas aeruginosa = assay: Antimicrobial activity against Pseudomonas aeruginosa after 18 to 20 hrs at 37degC by disc diffusion method; procedure, shortened: as §1

Compound	diameter of the inhibition zone (DIZ) (Staphylococcus aureus)	diameter of the inhibition zone (DIZ) (Escherichia coli)	diameter of the inhibition zone (DIZ) (Aspergillus niger)	diameter of the inhibition zone (DIZ) (Bacillus subtilis)	diameter of the inhibition zone (DIZ) (Candida albicans)	diameter of the inhibition zone (DIZ) (Pseudomonas aeruginosa)	inhibition zone (IZ) (Aspergillus niger) [mm]
COc1c(F)c(F)cc2c(=O)c(-c3n[nH]c(=S)n3-c3ccccc3)cn(C3CC3)c12	21 mm	inactive	19.9 mm	inactive	inactive	inactive	
COc1ccc(Nc2nnc(-c3cn(C4CC4)c4c(OC)c(F)c(F)cc4c3=O)o2)cc1	28 mm	inactive	28.1 mm	26.7 mm	25.3 mm		
COc1c(F)c(F)cc2c(=O)c(-c3nnc(Nc4ccccc4)o3)cn(C3CC3)c12	18.8 mm	inactive	14.7 mm	25.4 mm			
COc1c(F)c(F)cc2c(=O)c(C(=O)NNC(=S)Nc3cccc(C)c3)cn(C3CC3)c12	inactive	inactive	inactive	inactive	inactive	inactive	
COc1c(F)c(F)cc2c(=O)c(-c3n[nH]c(=S)n3-c3ccccc3C)cn(C3CC3)c12	21.2 mm	inactive	20.8 mm	inactive	inactive	inactive	
COc1c(F)c(F)cc2c(=O)c(-c3n[nH]c(=S)n3-c3ccc(Cl)cc3)cn(C3CC3)c12	22.2 mm	inactive	21.5 mm	inactive	inactive	inactive	
COc1c(F)c(F)cc2c(=O)c(-c3nnc(Nc4ccccc4)s3)cn(C3CC3)c12	17 mm	24 mm	26.1 mm	27 mm	16.3 mm	22 mm	
COc1c(F)c(F)cc2c(=O)c(-c3nnc(Nc4ccccc4C)o3)cn(C3CC3)c12	inactive	inactive	inactive	inactive	inactive	inactive	
COc1ccc(Nc2nnc(-c3cn(C4CC4)c4c(OC)c(F)c(F)cc4c3=O)s2)cc1	inactive	inactive	inactive	inactive	inactive	inactive	
COc1c(F)c(F)cc2c(=O)c(-c3nnc(Nc4cccc(C)c4)o3)cn(C3CC3)c12	inactive	inactive	inactive	21 mm	inactive	inactive	
COc1c(F)c(F)cc2c(=O)c(-c3n[nH]c(=S)n3-c3cccc(C)c3)cn(C3CC3)c12	19.8 mm	inactive	21.8 mm	inactive	inactive	inactive	
NYSTATIN							21.1
COc1c(F)c(F)cc2c(=O)c(C(=O)NNC(=S)Nc3ccccc3C)cn(C3CC3)c12	17.2 mm	18.5 mm	18 mm	20.1 mm		20.1 mm	
COc1c(F)c(F)cc2c(=O)c(-c3nnc(Nc4ccccc4C)s3)cn(C3CC3)c12	inactive	inactive	inactive	inactive	inactive	inactive	
COc1c(F)c(F)cc2c(=O)c(-c3nnc(Nc4cccc(C)c4)s3)cn(C3CC3)c12	inactive	23.8 mm	inactive	inactive	inactive	27.1 mm	
COc1ccc(-n2c(-c3cn(C4CC4)c4c(OC)c(F)c(F)cc4c3=O)n[nH]c2=S)cc1	23.4 mm	inactive	21.6 mm	inactive	inactive	inactive	
COc1c(F)c(F)cc2c(=O)c(-c3nnc(Nc4ccc(Cl)cc4)s3)cn(C3CC3)c12	21 mm	inactive	inactive	28 mm	22 mm	inactive	
COc1c(F)c(F)cc2c(=O)c(C(=O)NNC(=S)Nc3ccc(Cl)cc3)cn(C3CC3)c12	15.9 mm	15 mm	inactive	15.1 mm	inactive	22.6 mm	
COc1ccc(NC(=S)NNC(=O)c2cn(C3CC3)c3c(OC)c(F)c(F)cc3c2=O)cc1	14.3 mm	16.6 mm	inactive	15.3 mm	inactive	22.8 mm	
COc1c(F)c(F)cc2c(=O)c(C(=O)NNC(=S)Nc3ccccc3)cn(C3CC3)c12	23.9 mm	24.1 mm	inactive	24.1 mm	14.2 mm	24.2 mm	
COc1c(F)c(F)cc2c(=O)c(-c3nnc(Nc4ccc(Cl)cc4)o3)cn(C3CC3)c12	21.06 mm	inactive		24.6 mm	22.5 mm	26.1 mm	
O=C(N[C@H](CO)[C@H](O)c1ccc([N+](=O)[O-])cc1)C(Cl)Cl [CHLORAMPHENICOL]	32.8 mm	29.14 mm		30.11 mm		24.68 mm	
